From ChEMBL document CHEMBL4350961, “Discovery of Pyrrolo[3,2- d]pyrimidin-4-one Derivatives as a New Class of Potent and Cell-Active Inhibitors of P300/CBP-Associated Factor Bromodomain” (J Med Chem, 2019)
Activity calls are given as the source filed them. No cut-off for these calls is given here.

Tests used:
[1] = molecular target: Insulin-like growth factor 1 receptor (Homo sapiens) (UniProt P08069); test: Inhibition of recombinant human IGF1R (959 to end residues) at 10 uM using KKKSPGEYVNIEFG as substrate measured after 40 mins in presence of [gamma33P]ATP by scintillation counting method
[2] = molecular target: Leukocyte tyrosine kinase receptor (Homo sapiens) (UniProt P29376); test: Inhibition of recombinant human LTK (450 to end residues) at 10 uM using GEEPLYWSFPAKKK as substrate measured after 40 mins in presence of [gamma33P]ATP by scintillation counting method
[3] = molecular target: Testis-specific serine/threonine-protein kinase 1 (Homo sapiens) (UniProt Q9BXA7); test: Inhibition of recombinant full-length human TSSK1 at 10 uM using KKKVSRSGLYRSPSMPENLNRPR as substrate measured after 120 mins in presence of [gamma33P]ATP by scintillation counting method
[4] = AUC (0 to infinity) in Sprague-Dawley rat at 10 mg/kg, po administered via gavage by LC-MS/MS analysis; format: ADME, organism-based; parameters: dose 10 mg/kg, route oral, time infinity; conditions: in vivo
Method in brief: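 Serial jugular blood samples taken at designated times and spun to plasma at 4 ℃. Plasma mixed with acetonitrile holding internal standard, then LC-MS/MS. Parameters from noncompartmental fitting.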

[5] = molecular target: E3 ubiquitin-protein ligase TRIM33 (Homo sapiens) (UniProt Q9UPN9); test: Binding affinity to human partial length TRIM33 (D882 to A1087 residues) expressed in bacterial expression system at 1 uM by BROMOscan assay
Method in brief: (§1)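 BROMOscan bromodomain cross-screen run by an outside service, compound at 1 µM against 32 recombinant bromodomains. Binding given as percent of control.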

[6] = molecular target: Dual specificity protein kinase CLK2 (Homo sapiens) (UniProt P49760); test: Inhibition of recombinant human CLK2 (138 to end residues) at 10 uM using YRRAAVPPSPSLSRHSSPHQS(p)EDEEE as substrate measured after 40 mins in presence of [gamma33P]ATP by scintillation counting method
[7] = molecular target: Receptor-interacting serine/threonine-protein kinase 2 (Homo sapiens) (UniProt O43353); test: Inhibition of human RIPK2 (1 to 299 residues) using myelin basic protein as substrate measured after 120 mins in presence of [gamma33P]ATP by scintillation counting method
Method in brief: (§2)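 Kinase panel of 422 kinases screened by Eurofins KinaseProfiler at a single test-compound concentration of 10 µM.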

Homo sapiens [8] = organism: Homo sapiens; test: Inhibition of recombinant human Flt4 V1128L/H1146R mutant (800 to end residues) at 10 uM using GGEEEEYFELVKKKK as substrate measured after 40 mins in presence of [gamma33P]ATP by scintillation counting method
[9] = system: Tyrosine-protein kinase ABL1 (Homo sapiens), P00519 [T315I]; test: Inhibition of recombinant human ABL T315I mutant (27 to end residues) at 10 uM using EAIYAAPFAKKK as substrate measured after 40 mins in presence of [gamma33P]ATP by scintillation counting method
[10] = molecular target: Serine/threonine-protein kinase Nek7 (Homo sapiens) (UniProt Q8TDX7); test: Inhibition of recombinant human NEK7 (2 to end residues) at 10 uM using FLAKSFGSPNRAYKK as substrate measured after 40 mins in presence of [gamma33P]ATP by scintillation counting method
[11] = molecular target: Protein kinase C iota type (Homo sapiens) (UniProt P41743); test: Inhibition of recombinant full-length human PKCiota at 10 uM using ERMRPRKRQGSVRRRV as substrate measured after 40 mins in presence of [gamma33P]ATP by scintillation counting method
[12] = molecular target: Dual specificity protein kinase CLK3 (Homo sapiens) (UniProt P49761); test: Inhibition of recombinant full-length human CLK3 at 10 uM using ERMRPRKRQGSVRRRV as substrate measured after 40 mins in presence of [gamma33P]ATP by scintillation counting method
[13] = molecular target: Serine/threonine-protein kinase TAO2 (Homo sapiens) (UniProt Q9UL54); test: Inhibition of human TAO2 (1 to 320 residues) using myelin basic protein as substrate measured after 40 mins in presence of [gamma33P]ATP by scintillation counting method
[14] = molecular target: cAMP-dependent protein kinase catalytic subunit alpha (Homo sapiens) (UniProt P17612); test: Inhibition of recombinant full-length human PKA at 10 uM using Kemptide as substrate measured after 40 mins in presence of [gamma33P]ATP by scintillation counting method
[15] = molecular target: Dual specificity mitogen-activated protein kinase kinase 6 (Homo sapiens) (UniProt P52564); test: Inhibition of recombinant human MKK6 (4 to end residues) at 10 uM using unactive SAPK2a as substrate measured after 40 mins in presence of [gamma33P]ATP by scintillation counting method
[16] = molecular target: NUAK family SNF1-like kinase 1 (Homo sapiens) (UniProt O60285); test: Inhibition of recombinant human ARK5 (2 to end residues) at 10 uM using KKKVSRSGLYRSPSMPENLNRPR as substrate measured after 40 mins in presence of [gamma33P]ATP by scintillation counting method
[17] = Lipophilicity, log D of the compound at pH 7.4 by HPLC analysis; format: physicochemical; conditions: buffer
[18] = molecular target: Bromodomain-containing protein 1 (Homo sapiens) (UniProt O95696); test: Binding affinity to human partial length BRD1 (E556 to A688 residues) expressed in bacterial expression system at 1 uM by BROMOscan assay; method in brief: as §1
Homo sapiens [19] = organism: Homo sapiens; test: Inhibition of recombinant human ARAF Y301D/ Y302D mutant (273 to end residues) at 10 uM using myelin basic protein as substrate measured after 40 mins in presence of [gamma33P]ATP by scintillation counting method
[20] = molecular target: Tyrosine-protein kinase Srms (Homo sapiens) (UniProt Q9H3Y6); test: Inhibition of human SRMS at 10 uM by radiometric method; method in brief: as §2
[21] = molecular target: Serine/threonine-protein kinase MRCK gamma (Homo sapiens) (UniProt Q6DT37); test: Inhibition of recombinant human MRCKgamma at 10 uM using KKRNRTLTV as substrate measured after 40 mins in presence of [gamma33P]ATP by scintillation counting method
[22] = molecular target: Tyrosine-protein kinase HCK (Homo sapiens) (UniProt P08631); test: Inhibition of recombinant human activated HCK (230 to 497 residues) at 10 uM using GGMEDIYFEFMGGKKK as substrate measured after 40 mins in presence of [gamma33P]ATP by scintillation counting method
[23] = molecular target: Casein kinase II subunit alpha (Homo sapiens) (UniProt P68400); test: Inhibition of recombinant full length human CK2alpha1 at 10 uM using RRRDDDSDDD as substrate measured after 40 mins in presence of [gamma33P]ATP by scintillation counting method
[24] = molecular target: Serine/threonine-protein kinase 10 (Homo sapiens) (UniProt O94804); test: Inhibition of recombinant human LOK (1 to 348 residues) at 10 uM using RLGRDKYKTLRQIRQ as substrate measured after 40 mins in presence of [gamma33P]ATP by scintillation counting method

Chain of Serine/threonine-protein kinase Nek7 (Homo sapiens) (Q8TDX7 whole entry, looked up): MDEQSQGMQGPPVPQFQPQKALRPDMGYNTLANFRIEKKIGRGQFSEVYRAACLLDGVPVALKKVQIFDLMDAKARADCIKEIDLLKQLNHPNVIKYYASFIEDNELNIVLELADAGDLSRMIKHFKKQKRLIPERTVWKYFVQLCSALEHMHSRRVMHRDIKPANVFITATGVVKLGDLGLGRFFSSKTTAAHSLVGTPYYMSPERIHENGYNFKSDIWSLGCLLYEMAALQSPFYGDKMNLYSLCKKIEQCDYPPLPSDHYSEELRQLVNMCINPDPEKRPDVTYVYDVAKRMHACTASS
Chain of Receptor-interacting serine/threonine-protein kinase 2 (Homo sapiens) (O43353 whole entry, the tested form may be a part): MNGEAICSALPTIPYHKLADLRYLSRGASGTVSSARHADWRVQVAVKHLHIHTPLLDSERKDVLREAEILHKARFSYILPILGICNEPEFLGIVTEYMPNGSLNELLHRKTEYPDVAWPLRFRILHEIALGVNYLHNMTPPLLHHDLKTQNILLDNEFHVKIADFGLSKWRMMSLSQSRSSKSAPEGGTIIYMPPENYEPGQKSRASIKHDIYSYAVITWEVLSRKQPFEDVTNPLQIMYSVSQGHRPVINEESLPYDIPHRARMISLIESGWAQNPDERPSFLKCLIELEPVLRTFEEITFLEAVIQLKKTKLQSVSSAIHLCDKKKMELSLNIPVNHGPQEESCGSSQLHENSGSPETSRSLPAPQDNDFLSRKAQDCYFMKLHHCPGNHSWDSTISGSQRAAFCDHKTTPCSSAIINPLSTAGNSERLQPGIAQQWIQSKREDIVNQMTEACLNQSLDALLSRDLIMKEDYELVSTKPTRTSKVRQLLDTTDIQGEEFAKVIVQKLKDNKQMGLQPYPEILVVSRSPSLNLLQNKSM
Chain of Leukocyte tyrosine kinase receptor (Homo sapiens) (P29376 whole entry): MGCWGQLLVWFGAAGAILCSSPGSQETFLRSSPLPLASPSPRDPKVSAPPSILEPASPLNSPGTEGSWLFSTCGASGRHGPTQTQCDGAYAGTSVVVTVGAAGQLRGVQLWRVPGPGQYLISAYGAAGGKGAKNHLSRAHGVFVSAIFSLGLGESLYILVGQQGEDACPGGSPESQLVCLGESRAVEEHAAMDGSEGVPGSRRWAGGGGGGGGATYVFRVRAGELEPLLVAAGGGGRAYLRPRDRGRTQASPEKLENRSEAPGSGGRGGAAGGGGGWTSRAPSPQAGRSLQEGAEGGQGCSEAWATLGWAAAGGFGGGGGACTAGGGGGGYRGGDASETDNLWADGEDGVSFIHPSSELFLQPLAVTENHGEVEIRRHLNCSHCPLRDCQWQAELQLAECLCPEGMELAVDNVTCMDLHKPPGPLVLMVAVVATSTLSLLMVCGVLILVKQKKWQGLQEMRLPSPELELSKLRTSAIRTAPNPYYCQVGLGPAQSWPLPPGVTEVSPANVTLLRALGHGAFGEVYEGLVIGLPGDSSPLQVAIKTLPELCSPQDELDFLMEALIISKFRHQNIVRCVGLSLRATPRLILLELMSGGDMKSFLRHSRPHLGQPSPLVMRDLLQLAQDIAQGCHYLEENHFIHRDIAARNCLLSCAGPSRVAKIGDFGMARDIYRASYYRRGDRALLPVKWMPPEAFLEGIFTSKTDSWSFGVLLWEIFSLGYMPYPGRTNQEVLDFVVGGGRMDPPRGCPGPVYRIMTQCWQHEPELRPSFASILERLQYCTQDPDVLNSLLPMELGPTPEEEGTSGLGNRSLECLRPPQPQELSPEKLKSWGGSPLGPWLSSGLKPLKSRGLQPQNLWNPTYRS
Chain of Tyrosine-protein kinase Srms (Homo sapiens) (Q9H3Y6 whole entry): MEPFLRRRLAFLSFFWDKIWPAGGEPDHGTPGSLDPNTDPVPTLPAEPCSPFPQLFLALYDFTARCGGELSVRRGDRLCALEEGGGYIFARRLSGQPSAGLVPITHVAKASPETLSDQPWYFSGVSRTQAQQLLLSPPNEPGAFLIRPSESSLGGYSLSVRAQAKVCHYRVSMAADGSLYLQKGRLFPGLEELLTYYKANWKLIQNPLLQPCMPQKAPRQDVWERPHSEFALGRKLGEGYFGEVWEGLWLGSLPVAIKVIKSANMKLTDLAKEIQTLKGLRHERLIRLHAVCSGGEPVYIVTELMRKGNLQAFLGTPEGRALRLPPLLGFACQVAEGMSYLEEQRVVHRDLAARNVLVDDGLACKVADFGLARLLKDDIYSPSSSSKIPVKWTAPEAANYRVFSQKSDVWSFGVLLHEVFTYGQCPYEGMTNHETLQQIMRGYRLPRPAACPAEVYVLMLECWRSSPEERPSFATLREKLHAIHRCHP
Chain of Tyrosine-protein kinase HCK (Homo sapiens) (P08631 2-526 limits assumed): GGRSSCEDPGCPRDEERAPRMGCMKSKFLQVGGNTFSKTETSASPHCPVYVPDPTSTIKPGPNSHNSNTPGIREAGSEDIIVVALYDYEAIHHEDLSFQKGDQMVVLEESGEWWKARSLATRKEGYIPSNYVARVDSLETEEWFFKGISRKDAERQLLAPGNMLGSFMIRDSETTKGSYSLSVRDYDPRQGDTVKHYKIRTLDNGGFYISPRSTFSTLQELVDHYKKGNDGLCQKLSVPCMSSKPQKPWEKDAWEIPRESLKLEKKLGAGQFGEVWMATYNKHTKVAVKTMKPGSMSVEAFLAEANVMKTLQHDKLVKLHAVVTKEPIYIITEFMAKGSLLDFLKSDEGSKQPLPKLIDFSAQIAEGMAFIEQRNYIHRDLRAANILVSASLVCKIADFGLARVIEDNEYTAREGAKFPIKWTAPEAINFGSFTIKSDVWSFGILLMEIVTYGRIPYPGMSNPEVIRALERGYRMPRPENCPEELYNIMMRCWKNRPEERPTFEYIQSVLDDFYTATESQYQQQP
Chain of Serine/threonine-protein kinase MRCK gamma (Homo sapiens) (Q6DT37 whole entry, the tested form may be a part): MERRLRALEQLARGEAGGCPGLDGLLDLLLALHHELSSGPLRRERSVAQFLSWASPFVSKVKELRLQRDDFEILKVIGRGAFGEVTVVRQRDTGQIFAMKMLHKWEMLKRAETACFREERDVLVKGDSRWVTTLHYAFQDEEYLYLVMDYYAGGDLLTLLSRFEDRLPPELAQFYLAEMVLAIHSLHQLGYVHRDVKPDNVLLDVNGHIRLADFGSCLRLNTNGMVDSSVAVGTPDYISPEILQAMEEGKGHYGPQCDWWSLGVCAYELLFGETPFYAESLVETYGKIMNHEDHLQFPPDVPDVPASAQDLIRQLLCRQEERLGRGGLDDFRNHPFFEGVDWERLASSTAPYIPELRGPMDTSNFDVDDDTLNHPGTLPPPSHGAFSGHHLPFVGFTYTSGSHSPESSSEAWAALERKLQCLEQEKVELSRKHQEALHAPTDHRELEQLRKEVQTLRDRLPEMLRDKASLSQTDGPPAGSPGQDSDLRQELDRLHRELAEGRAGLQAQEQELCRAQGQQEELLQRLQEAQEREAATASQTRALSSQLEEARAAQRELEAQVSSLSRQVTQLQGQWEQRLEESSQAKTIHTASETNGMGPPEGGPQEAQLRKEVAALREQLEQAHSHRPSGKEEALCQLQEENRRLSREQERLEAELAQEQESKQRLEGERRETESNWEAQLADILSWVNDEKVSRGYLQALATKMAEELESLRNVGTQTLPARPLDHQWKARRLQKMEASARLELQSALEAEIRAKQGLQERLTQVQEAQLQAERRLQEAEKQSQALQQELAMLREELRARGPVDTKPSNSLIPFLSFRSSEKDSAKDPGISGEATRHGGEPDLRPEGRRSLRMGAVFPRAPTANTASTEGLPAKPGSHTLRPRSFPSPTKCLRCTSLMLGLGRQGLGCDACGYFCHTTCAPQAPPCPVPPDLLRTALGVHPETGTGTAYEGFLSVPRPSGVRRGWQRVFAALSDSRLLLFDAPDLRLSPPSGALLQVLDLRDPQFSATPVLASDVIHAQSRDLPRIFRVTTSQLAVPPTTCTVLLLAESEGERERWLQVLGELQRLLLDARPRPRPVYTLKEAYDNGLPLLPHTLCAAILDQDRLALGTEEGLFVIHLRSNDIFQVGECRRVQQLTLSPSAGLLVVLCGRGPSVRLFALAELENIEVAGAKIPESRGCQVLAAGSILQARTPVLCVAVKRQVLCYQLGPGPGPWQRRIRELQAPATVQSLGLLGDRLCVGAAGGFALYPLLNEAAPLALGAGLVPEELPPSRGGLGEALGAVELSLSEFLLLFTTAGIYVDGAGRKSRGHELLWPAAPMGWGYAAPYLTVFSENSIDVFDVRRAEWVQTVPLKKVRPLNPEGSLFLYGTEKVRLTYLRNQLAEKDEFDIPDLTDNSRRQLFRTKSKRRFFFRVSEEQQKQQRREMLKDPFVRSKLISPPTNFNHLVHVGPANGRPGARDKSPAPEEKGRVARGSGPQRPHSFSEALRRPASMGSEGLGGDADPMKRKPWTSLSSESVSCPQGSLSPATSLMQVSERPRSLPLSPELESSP
Chain of Dual specificity protein kinase CLK2 (Homo sapiens) (P49760 whole entry, looked up, the tested form may be a part): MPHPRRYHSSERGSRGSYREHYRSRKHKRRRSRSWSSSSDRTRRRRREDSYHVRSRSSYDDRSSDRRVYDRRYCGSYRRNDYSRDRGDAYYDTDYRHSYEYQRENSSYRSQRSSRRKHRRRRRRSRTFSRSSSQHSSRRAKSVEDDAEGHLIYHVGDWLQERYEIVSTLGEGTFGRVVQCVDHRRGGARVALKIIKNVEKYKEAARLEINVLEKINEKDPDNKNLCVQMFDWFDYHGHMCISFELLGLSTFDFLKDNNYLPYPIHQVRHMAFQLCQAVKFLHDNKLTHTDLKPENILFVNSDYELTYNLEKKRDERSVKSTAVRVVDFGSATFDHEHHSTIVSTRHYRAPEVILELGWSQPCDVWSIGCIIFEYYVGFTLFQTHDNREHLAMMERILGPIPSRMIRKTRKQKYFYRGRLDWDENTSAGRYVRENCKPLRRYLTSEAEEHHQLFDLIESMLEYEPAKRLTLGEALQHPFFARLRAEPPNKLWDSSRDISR

CN1C[C@H](Nc2nc3cc[nH]c3c(=O)n2C)C[C@H](c2ccc3c(c2)OCCO3)C1
inhibition [1]: inactive
inhibition [2]: inactive
inhibition [3]: inactive
AUC(0-inf) [4]: 2490 ng·h/mL
Activity [5]: inactive
inhibition [6]: inactive
inhibition [7]: inactive
inhibition (Homo sapiens [8]): inactive
inhibition [9]: inactive
inhibition [10]: inactive
inhibition [11]: inactive
inhibition [12]: inactive
inhibition [13]: inactive
inhibition [14]: inactive
inhibition [15]: inactive
inhibition [16]: inactive
logD [17]: 1.9
Activity [18]: inactive
inhibition (Homo sapiens [19]): inactive
inhibition [20]: inactive
inhibition [21]: inactive
inhibition [22]: inactive
inhibition [23]: inactive
inhibition [24]: inactive
